Laboratory results reported in ChEMBL document CHEMBL3120159, “Discovery of 2-pyridone derivatives as potent HIV-1 NNRTIs using molecular hybridization based on crystallographic overlays” (Bioorg Med Chem, 2014).

Assays:
[1] = test system: Human immunodeficiency virus 1; experiment: Antiviral activity against HIV1 RES056 harboring reverse transcriptase K103N/Y181C double mutant infected in human MT4 cells assessed as protection against virus-induced cytopathic effect after 5 days by MTT assay; assay type: functional, organism-based; settings: Human immunodeficiency virus 1, RES056, MT4, 120 h
In short: (§1)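 MT-4 cells, growing exponentially, were spun and resuspended at 6 × 10⁵ cells/mL. They were infected at the start together with compound, given as serial five-fold dilutions in triplicate wells, with mock-infected wells run in parallel. Viability was read by MTT after 5 days. EC₅₀ is the concentration giving 50% protection against viral cytopathic effect.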

[2] = Cytotoxicity against human MT4 cells after 5 days by MTT assay; assay type: cell-based
In short: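 Exponentially growing MT-4 cells resuspended at 6 × 10⁵ cells/mL and exposed to serial five-fold compound dilutions in triplicate, mock-infected alongside infected wells. Viability read by MTT assay at day 5. CC₅₀ = concentration reducing mock-infected cell viability by 50%.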

[3] = test system: Human immunodeficiency virus 2; experiment: Antiviral activity against HIV2 ROD infected in human MT4 cells assessed as protection against virus-induced cytopathic effect after 5 days by MTT assay; assay type: functional, organism-based; settings: Human immunodeficiency virus 2, ISOLATE ROD, MT4, 120 h
In short: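 MT-4 cells resuspended at 6 × 10⁵ cells/mL after centrifugation at 200 g for 5 min. HIV-2 (ROD) added at 100-300 CCID₅₀. Test compound given as serial five-fold dilutions, triplicate wells. Viability of infected cells measured spectrophotometrically by MTT after 5 days. EC₅₀ = concentration giving 50% protection against viral cytopathic effect.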

[4] = Selectivity index, ratio of CC50 for human MT4 cells to EC50 for HIV2 ROD; assay type: toxicity, cell-based; settings: read-out: Ratio CC50/EC50
In short: (§2)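 Selectivity index is CC₅₀/EC₅₀. Both values come from the same MTT assay in MT-4 cells: mock-infected and virus-infected (100-300 CCID₅₀) wells were run in parallel and read at day 5.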

[5] = Selectivity index, ratio of CC50 for human MT4 cells to EC50 for HIV1 RES056; assay type: toxicity, cell-based; settings: read-out: Ratio CC50/EC50; in short: as §2
[6] = Selectivity index, ratio of CC50 for human MT4 cells to EC50 for HIV1 3B; assay type: toxicity, cell-based; settings: read-out: Ratio CC50/EC50; in short: as §2
[7] = test system: Human immunodeficiency virus 1; experiment: Antiviral activity against HIV1 3B harboring wild type reverse transcriptase infected in human MT4 cells assessed as protection against virus-induced cytopathic effect after 5 days by MTT assay; assay type: functional, organism-based; settings: Human immunodeficiency virus 1, 3B, MT4, 120 h; in short: as §1
[8] = target: Human immunodeficiency virus type 1 reverse transcriptase (Human immunodeficiency virus 1, UniProt Q72547); experiment: Inhibition of HIV1 reverse transcriptase assessed as inhibition of biotinylated dUTP incorporation after 1 hr by ELISA
In short: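 Recombinant HIV-1 RT kit (colorimetric ELISA). Poly(A)·oligo(dT)₁₅ template/primer with DIG-dUTP, biotin-dUTP and dTTP, ±inhibitor, 1 h at 37 °C. Product captured on streptavidin plate (1 h, 37 °C), then anti-DIG-POD (1 h, 37 °C), ABTS developed at 25 °C, A405 read. IC₅₀ = concentration inhibiting biotin-dUTP incorporation by 50%.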

[9] = test system: Human immunodeficiency virus 1; experiment: Antiviral activity against HIV1 harboring reverse transcriptase Y181C mutant infected in human MT4 cells; assay type: functional, organism-based; settings: Human immunodeficiency virus 1, MT4
[10] = test system: Human immunodeficiency virus 1; experiment: Antiviral activity against HIV1 harboring reverse transcriptase K101N mutant infected in human MT4 cells; assay type: functional, organism-based; settings: Human immunodeficiency virus 1, MT4
[11] = test system: Human immunodeficiency virus 1; experiment: Antiviral activity against HIV1 harboring wild type reverse transcriptase infected in human MT4 cells; assay type: functional, organism-based; settings: Human immunodeficiency virus 1, MT4
[12] = test system: Human immunodeficiency virus 1; experiment: Antiviral activity against HIV1 harboring reverse transcriptase K101N/Y181C double mutant infected in human MT4 cells; assay type: functional, organism-based; settings: Human immunodeficiency virus 1, MT4

SMILES | EC50 [1] [µM] | CC50 at 120 h [2] [µM] | EC50 [3] [µM] | selectivity ratio [4] | selectivity ratio [5] | selectivity ratio [6] | EC50 [7] [µM] | IC50 [8] [µM] | EC50 [9] [µM] | EC50 [10] [µM] | EC50 [11] [µM] | EC50 [12] [µM]
Cc1cc(C#N)cc(C)c1Oc1cc(Nc2ccc(C#N)cc2)[nH]c(=O)c1Cl | > 319 | > 319 | > 319 | 1 | 1 | > 44 | 7.2 |  |  |  |  | 
Cc1cc(C)c(Oc2cc(Nc3ccc(C#N)cc3)[nH]c(=O)c2)c(C)c1 | > 32 | 32 | > 32 | < 1 | < 1 | 87 | 0.37 | 39 |  |  |  | 
Cc1cc(C#N)cc(C)c1Oc1cc(Nc2ccc(C#N)cc2)[nH]c(=O)c1 | > 25 | 25 | > 25 | < 1 | < 1 | 166 | 0.15 | 5.2 |  |  |  | 
Cc1cccc(C)c1Oc1cc(Nc2ccc(C#N)cc2)[nH]c(=O)c1 | > 36 | 36 | > 36 | < 1 | < 1 | 26 | 1.4 |  |  |  |  | 
Cc1cc(C)cc(Oc2cc(Nc3ccc(C#N)cc3)[nH]c(=O)c2)c1 |  | 46 | > 46 | < 1 |  | < 1 | > 46 |  |  |  |  | 
Cc1cc(C)c(Oc2cc(Nc3ccc(C#N)cc3)[nH]c(=O)c2I)c(C)c1 | > 34 | 34 | > 34 | < 1 | < 1 | 6 | 5.6 |  |  |  |  | 
Cc1cc(C)c(Oc2cc(Nc3ccc(C#N)cc3)[nH]c(=O)c2Br)c(C)c1 | > 294 | > 294 | > 294 | 1 | 1 | > 9 | 32 |  |  |  |  | 
Cc1cc(C)c(Oc2cc(Nc3ccc(C#N)cc3)[nH]c(=O)c2Cl)c(C)c1 | > 329 | > 329 | > 329 | 1 | 1 | > 35 | 9.3 |  |  |  |  | 
Cc1cc(C#N)cc(C)c1Oc1cc(Nc2ccc(C#N)cc2)[nH]c(=O)c1I | > 259 | > 259 | > 259 | 1 | 1 | > 89 | 2.9 |  |  |  |  | 
Cc1cc(C#N)cc(C)c1Oc1cc(Nc2ccc(C#N)cc2)[nH]c(=O)c1Br | > 287 | > 287 | > 287 | 1 | 1 | > 244 | 1.2 |  |  |  |  | 
Cc1cccc(C)c1Oc1cc(Nc2ccc(C#N)cc2)[nH]c(=O)c1I | > 28 | 28 | > 28 | < 1 | < 1 | 16 | 1.7 |  |  |  |  | 
Cc1cccc(C)c1Oc1cc(Nc2ccc(C#N)cc2)[nH]c(=O)c1Br | > 63 | 63 | > 63 | < 1 | < 1 | 17 | 3.6 |  |  |  |  | 
Cc1cccc(C)c1Oc1cc(Nc2ccc(C#N)cc2)[nH]c(=O)c1Cl | > 29 | 29 | > 29 | < 1 | < 1 | 12 | 2.4 |  |  |  |  | 
Cc1cc(C)cc(Oc2cc(Nc3ccc(C#N)cc3)[nH]c(=O)c2I)c1 |  | 24 | > 24 | < 1 |  | < 1 | > 24 |  |  |  |  | 
Cc1cc(C)cc(Oc2cc(Nc3ccc(C#N)cc3)[nH]c(=O)c2Br)c1 |  | 19 | > 19 | < 1 |  | < 1 | > 19 |  |  |  |  | 
Cc1cc(C)cc(Oc2cc(Nc3ccc(C#N)cc3)[nH]c(=O)c2Cl)c1 |  | 21 | > 21 | < 1 |  | < 1 | > 21 |  |  |  |  | 
COc1cc(Oc2c(C)cc(C)cc2C)cc(Nc2ccc([N+](=O)[O-])cc2)n1 |  | 7.2 | > 7.2 | < 1 |  | < 1 | > 7.2 |  |  |  |  | 
COc1cc(Oc2c(C)cc(C)cc2C)cc(Nc2ccc(C)cc2)n1 |  | 35 | > 35 | < 1 |  | < 1 | > 35 |  |  |  |  | 
COc1cc(Oc2c(C)cc(C)cc2C)cc(Nc2ccc(C#N)cc2)n1 | > 29 | 29 | > 29 | < 1 | < 1 | 35 | 0.84 |  |  |  |  | 
COc1cc(Oc2c(C)cc(C#N)cc2C)cc(Nc2ccc(C#N)cc2)n1 | > 147 | > 147 | > 147 | ≤ 1 | 1 | ≥ 211 | 0.7 |  |  |  |  | 
COc1cc(Oc2c(C)cccc2C)cc(Nc2ccc(C#N)cc2)n1 |  | 8.5 | > 8.8 | < 1 |  | < 1 | > 8.5 |  |  |  |  | 
COc1cc(Oc2cc(C)cc(C)c2)cc(Nc2ccc(C#N)cc2)n1 |  | 20 | > 20 | < 1 |  | < 1 | > 20 |  |  |  |  | 
Cc1cc(C)c(Oc2cc(Nc3ccc([N+](=O)[O-])cc3)[nH]c(=O)c2)c(C)c1 | > 26 | 26 | > 26 | < 1 | < 1 | 19 | 1.4 |  |  |  |  | 
Cc1ccc(Nc2cc(Oc3c(C)cc(C)cc3C)cc(=O)[nH]2)cc1 | > 37 | 37 | > 37 | < 1 | < 1 | 26 | 1.4 |  |  |  |  | 
Cc1cc(C)cc(Oc2c(CSCc3ccco3)c(C)[nH]c(=O)c2I)c1 |  |  |  |  |  |  |  |  | 0.005 | 0.001 | 0.002 | 0.004
CC(C)Nc1cccnc1N1CCN(C(=O)c2cc3cc(NS(C)(=O)=O)ccc3[nH]2)CC1 [DELAVIRDINE] | > 36 | > 36 |  |  |  | > 40 | 0.91 |  |  |  |  | 
Cc1cc(C#N)cc(C)c1Oc1nc(Nc2ccc(C#N)cc2)nc(N)c1Br [ETRAVIRINE] |  |  |  |  |  |  |  |  |  | 0.0012 |  | 0.0043
Cc1ccnc2c1NC(=O)c1cccnc1N2C1CC1 [NEVIRAPINE] |  | > 15 |  |  |  |  |  |  |  |  |  | 
Cc1cc(/C=C/C#N)cc(C)c1Nc1ccnc(Nc2ccc(C#N)cc2)n1 [RILPIVIRINE] |  |  |  |  |  |  |  |  |  | 0.0003 |  | 
